From ChEMBL document CHEMBL1132410, “5-Chloro-N-(4-methoxy-3-piperazin-1-yl- phenyl)-3-methyl-2-benzothiophenesulfon- amide (SB-271046): a potent, selective, and orally bioavailable 5-HT6 receptor antagonist” (J Med Chem, 1999)

What was measured:
Cytochrome P450 1A2 = target: T1, Cytochrome P450 1A2 (Homo sapiens, UniProt P05177); experiment: Inhibition of human cytochrome P450 1A2 activity as caffeine N3 demethylation (500 uM); assay type: ADME
T1 sequence (P05177 whole entry): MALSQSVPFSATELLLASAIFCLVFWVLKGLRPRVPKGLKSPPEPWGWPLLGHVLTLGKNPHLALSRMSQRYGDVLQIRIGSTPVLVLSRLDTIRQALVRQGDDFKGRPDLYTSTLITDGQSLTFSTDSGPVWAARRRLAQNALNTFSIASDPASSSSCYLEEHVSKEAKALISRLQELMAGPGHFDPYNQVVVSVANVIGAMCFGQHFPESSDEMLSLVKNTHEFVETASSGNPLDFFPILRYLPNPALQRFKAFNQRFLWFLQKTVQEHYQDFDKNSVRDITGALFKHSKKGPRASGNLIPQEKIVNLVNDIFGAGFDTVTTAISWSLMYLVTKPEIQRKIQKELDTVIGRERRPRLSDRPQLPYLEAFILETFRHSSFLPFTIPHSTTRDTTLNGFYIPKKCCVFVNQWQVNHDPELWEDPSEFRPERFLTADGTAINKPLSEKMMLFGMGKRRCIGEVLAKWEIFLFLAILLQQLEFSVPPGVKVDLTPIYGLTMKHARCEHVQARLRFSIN
Procedure, shortened: (§1)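 Heterologously expressed human CYP isoforms in isoform-selective assays, with substrate at its Km. CYP1A2: caffeine N3-demethylation (500 μM). CYP2C9: tolbutamide methylhydroxylation (100 μM). CYP2C19: S-mephenytoin 4-hydroxylation (100 μM). CYP2D6: bufuralol 1'-hydroxylation (10 μM). CYP3A4: total cyclosporin oxidation (1 μM). IC50 is the mean of duplicate determinations, agreeing within 10%.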

D(2) dopamine receptor = D(2) dopamine receptor (Homo sapiens, UniProt P14416); experiment: Compound was tested for its binding affinity against Dopamine receptor D2 in human cloned receptors in CHO cells using [125 I]iodosulpride; assay type: cell-based
Chain of D(2) dopamine receptor (P14416 whole entry): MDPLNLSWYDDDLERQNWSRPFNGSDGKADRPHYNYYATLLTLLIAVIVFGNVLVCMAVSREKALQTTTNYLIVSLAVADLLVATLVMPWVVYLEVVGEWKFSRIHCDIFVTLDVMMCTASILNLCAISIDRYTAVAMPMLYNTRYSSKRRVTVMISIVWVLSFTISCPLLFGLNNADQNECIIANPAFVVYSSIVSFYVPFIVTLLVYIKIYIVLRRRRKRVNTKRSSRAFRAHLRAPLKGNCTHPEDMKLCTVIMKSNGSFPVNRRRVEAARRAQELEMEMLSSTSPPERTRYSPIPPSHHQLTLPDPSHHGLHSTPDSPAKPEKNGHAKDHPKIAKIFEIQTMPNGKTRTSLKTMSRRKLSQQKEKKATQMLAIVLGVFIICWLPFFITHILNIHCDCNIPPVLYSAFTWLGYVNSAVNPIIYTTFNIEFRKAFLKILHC
Procedure, shortened: (§2)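 Radioligand binding at human cloned receptors; cell hosts and radioligands as listed per line: 5-HT1A, 5-HT2A, 5-HT2B, 5-HT2C and 5-HT7 in HEK 293 cells; 5-HT1B, 5-HT1D, 5-HT1E, 5-HT1F, D2 and D3 in CHO cells; 5-HT6 in HeLa cells. Values are the mean of at least two determinations, each within 0.2 log unit of the mean.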

[1] = target: 5-hydroxytryptamine receptor 2B (Homo sapiens, UniProt P41595); experiment: Compound was tested for its binding affinity against cloned human 5-hydroxytryptamine 2B receptor in HEK 293 cells using [3H]5-HT; assay type: cell-based, HEK293; procedure, shortened: as §2
Chain of 5-hydroxytryptamine receptor 2B (P41595 whole entry): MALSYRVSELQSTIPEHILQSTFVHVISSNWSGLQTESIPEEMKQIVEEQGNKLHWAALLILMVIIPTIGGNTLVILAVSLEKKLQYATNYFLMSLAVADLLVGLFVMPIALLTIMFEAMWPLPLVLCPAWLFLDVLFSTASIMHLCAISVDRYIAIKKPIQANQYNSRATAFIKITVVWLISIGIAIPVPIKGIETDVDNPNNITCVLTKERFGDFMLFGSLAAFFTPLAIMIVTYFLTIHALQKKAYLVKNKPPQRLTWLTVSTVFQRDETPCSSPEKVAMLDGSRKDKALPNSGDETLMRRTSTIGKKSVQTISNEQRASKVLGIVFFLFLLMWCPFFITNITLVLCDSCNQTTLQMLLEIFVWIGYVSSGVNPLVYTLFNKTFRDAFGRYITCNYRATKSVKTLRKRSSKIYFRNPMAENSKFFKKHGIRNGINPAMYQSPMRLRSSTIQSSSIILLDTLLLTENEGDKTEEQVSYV

Cytochrome P450 2C9 = Cytochrome P450 2C9 (Homo sapiens, UniProt P11712); experiment: Inhibitory potential of human cytochrome P450 2C9 as Tolbutamide methylhydroxylation (100 uM); assay type: ADME; procedure, shortened: as §1
Cytochrome P450 2D6 = Cytochrome P450 2D6 (Homo sapiens, UniProt P10635); experiment: Inhibition of human cytochrome P450 2D6 as bufuralol 1''-hydroxylation (10 uM); assay type: ADME; procedure, shortened: as §1
Chain of Cytochrome P450 2D6 (P10635 whole entry): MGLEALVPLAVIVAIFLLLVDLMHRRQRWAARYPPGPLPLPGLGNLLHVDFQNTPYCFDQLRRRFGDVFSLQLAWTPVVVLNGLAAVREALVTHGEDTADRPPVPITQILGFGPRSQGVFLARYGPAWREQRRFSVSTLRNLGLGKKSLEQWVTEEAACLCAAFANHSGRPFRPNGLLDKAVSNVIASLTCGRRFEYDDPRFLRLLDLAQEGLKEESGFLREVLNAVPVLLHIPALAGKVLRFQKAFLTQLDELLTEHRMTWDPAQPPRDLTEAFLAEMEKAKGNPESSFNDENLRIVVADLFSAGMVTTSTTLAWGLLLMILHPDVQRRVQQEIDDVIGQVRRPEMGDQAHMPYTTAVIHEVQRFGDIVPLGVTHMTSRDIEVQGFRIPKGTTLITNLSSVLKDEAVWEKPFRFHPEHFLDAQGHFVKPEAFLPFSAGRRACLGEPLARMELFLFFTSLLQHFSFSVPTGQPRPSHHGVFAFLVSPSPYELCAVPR

[2] = target: 5-hydroxytryptamine receptor 7 (Homo sapiens, UniProt P34969); experiment: Compound was tested for its binding affinity against human cloned 5-hydroxytryptamine 7 receptor in HEK 293 cells using [3H]5-CT; assay type: cell-based, HEK293; procedure, shortened: as §2
Chain of 5-hydroxytryptamine receptor 7 (P34969 whole entry): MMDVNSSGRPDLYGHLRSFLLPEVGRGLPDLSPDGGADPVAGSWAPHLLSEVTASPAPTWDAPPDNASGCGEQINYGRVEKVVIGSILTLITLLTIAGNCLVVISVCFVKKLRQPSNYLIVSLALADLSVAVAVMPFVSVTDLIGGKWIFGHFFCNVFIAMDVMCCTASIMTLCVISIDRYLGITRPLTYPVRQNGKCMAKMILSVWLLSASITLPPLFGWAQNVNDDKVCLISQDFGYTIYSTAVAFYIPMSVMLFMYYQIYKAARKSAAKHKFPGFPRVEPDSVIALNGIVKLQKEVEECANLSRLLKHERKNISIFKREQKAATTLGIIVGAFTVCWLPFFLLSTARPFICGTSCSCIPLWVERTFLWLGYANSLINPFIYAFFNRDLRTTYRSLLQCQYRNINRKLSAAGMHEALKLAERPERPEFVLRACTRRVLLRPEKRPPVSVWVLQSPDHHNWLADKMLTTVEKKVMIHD

[3] = target: 5-hydroxytryptamine receptor 1B (Homo sapiens, UniProt P28222); experiment: Compound was tested for its binding affinity against human cloned 5-hydroxytryptamine 1B receptor in CHO cells using [3H]5-HT; assay type: cell-based; procedure, shortened: as §2
Chain of 5-hydroxytryptamine receptor 1B (P28222 whole entry): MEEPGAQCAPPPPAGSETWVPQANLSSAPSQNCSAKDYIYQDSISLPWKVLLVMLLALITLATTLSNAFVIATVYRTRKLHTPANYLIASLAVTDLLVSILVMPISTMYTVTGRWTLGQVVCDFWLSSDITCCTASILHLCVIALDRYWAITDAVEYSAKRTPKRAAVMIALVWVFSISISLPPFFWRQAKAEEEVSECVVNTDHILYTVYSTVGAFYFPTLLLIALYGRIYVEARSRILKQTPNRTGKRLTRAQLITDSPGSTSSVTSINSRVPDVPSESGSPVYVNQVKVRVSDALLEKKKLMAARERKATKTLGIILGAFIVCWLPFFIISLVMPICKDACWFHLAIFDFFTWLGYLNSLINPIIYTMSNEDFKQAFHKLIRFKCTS

Cytochrome P450 2C19 = Cytochrome P450 2C19 (Homo sapiens, UniProt P33261); experiment: Inhibition of human cytochrome P450 2C19 as S-mephenytoin-4-hydroxylation (100 uM); assay type: ADME; procedure, shortened: as §1
Chain of Cytochrome P450 2C19 (P33261 whole entry): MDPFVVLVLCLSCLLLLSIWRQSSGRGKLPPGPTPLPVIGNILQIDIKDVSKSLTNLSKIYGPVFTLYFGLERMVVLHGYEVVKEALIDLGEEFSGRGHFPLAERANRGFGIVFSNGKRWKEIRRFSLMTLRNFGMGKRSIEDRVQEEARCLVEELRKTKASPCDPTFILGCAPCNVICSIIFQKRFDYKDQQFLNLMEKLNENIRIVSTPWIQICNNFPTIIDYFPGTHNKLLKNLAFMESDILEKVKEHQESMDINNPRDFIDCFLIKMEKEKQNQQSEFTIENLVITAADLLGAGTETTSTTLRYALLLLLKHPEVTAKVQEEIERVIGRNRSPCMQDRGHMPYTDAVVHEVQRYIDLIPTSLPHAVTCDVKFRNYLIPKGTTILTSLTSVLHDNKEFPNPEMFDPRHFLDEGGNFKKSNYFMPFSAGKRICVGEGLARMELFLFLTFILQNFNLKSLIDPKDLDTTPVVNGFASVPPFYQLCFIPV

[4] = target: 5-hydroxytryptamine receptor 4 (Homo sapiens, UniProt Q13639); experiment: Compound was tested for its binding affinity against 5-hydroxytryptamine 4 receptor
[5] = target: 5-hydroxytryptamine receptor 2A (Homo sapiens, UniProt P28223); experiment: Compound was tested for its binding affinity against 5-hydroxytryptamine 2A receptor in human cloned receptors in HEK 293 cells using [3H]ketanserin; assay type: cell-based, HEK293; procedure, shortened: as §2
Chain of 5-hydroxytryptamine receptor 2A (P28223 whole entry): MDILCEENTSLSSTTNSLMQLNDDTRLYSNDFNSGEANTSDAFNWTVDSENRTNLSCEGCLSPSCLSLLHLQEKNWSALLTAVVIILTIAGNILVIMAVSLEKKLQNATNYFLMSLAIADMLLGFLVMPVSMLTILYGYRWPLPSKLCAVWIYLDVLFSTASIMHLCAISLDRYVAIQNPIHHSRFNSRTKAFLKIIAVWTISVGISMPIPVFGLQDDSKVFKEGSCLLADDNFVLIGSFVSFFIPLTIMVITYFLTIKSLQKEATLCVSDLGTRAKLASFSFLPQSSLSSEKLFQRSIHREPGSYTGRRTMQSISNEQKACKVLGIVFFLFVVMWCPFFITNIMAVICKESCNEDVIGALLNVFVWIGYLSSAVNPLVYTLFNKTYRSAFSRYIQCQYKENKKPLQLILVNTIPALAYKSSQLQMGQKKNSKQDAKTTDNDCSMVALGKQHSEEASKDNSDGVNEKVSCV

[6] = target: T2, 5-hydroxytryptamine receptor 2C (Homo sapiens, UniProt P28335); experiment: Compound was tested for its binding affinity against human cloned 5-hydroxytryptamine 2C receptor in HEK 293 cells using [3H]mesulergine; assay type: cell-based, HEK293; procedure, shortened: as §2
T2 sequence (P28335 whole entry): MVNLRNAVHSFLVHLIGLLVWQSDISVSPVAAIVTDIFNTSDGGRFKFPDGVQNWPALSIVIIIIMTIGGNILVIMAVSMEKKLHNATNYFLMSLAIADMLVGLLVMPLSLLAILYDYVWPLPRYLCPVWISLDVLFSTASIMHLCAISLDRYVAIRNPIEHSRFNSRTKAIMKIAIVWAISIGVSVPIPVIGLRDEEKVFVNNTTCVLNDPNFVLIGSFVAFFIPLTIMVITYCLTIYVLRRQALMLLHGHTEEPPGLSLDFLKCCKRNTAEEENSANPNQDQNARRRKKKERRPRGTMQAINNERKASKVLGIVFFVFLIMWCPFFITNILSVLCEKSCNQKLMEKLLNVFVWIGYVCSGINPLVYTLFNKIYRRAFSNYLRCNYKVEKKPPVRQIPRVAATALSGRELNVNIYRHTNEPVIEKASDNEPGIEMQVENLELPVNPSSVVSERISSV

[7] = target: 5-hydroxytryptamine receptor 6 (Homo sapiens, UniProt P50406); experiment: Binding affinity against human cloned 5-hydroxytryptamine 6 receptor in HeLa cells using [3H]LSD; assay type: cell-based; procedure, shortened: as §2
Chain of 5-hydroxytryptamine receptor 6 (P50406 whole entry): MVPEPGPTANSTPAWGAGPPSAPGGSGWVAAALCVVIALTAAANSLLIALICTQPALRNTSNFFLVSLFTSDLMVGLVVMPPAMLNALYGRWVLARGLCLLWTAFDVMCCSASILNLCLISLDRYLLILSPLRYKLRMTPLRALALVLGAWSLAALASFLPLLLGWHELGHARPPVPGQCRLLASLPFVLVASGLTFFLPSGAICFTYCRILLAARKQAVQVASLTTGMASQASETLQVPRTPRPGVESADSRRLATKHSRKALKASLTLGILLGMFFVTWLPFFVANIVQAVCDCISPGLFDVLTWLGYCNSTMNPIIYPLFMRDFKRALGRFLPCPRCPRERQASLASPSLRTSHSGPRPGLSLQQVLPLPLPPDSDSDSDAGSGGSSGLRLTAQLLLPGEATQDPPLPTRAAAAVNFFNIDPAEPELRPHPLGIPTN

[8] = target: 5-hydroxytryptamine receptor 1E (Homo sapiens, UniProt P28566); experiment: Compound was tested for its binding affinity against cloned human 5-hydroxytryptamine 1E receptor in CHO cells using [3H]-5-HT; assay type: cell-based; procedure, shortened: as §2
Chain of 5-hydroxytryptamine receptor 1E (P28566 whole entry): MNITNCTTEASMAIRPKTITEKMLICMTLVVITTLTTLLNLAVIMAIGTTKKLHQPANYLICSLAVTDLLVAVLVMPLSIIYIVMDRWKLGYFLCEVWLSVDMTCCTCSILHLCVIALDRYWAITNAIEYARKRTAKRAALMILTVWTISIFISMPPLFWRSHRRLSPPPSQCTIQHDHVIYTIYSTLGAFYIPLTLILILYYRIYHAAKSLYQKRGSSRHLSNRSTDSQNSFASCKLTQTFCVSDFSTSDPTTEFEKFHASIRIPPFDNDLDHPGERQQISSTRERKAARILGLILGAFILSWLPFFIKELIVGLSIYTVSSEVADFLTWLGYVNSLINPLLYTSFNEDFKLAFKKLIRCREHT

[9] = target: T3, 5-hydroxytryptamine receptor 1A (Homo sapiens, UniProt P08908); experiment: Compound was tested for its binding affinity against 5-hydroxytryptamine 1A receptor in human cloned receptors in HEK 293 cells using [3H]8-OH-DPAT; assay type: cell-based, HEK293; procedure, shortened: as §2
T3 sequence (P08908 whole entry): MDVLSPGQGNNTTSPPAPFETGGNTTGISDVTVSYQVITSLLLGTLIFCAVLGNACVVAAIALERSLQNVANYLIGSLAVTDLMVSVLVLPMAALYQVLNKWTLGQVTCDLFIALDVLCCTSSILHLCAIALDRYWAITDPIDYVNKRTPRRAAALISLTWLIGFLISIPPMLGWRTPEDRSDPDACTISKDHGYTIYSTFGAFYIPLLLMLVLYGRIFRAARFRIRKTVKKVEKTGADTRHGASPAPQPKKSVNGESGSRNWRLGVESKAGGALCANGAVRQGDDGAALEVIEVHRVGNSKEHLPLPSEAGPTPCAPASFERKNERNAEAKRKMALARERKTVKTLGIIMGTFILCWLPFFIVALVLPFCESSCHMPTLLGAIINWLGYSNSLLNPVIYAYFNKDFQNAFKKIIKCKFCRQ

Cytochrome P450 3A4 = Cytochrome P450 3A4 (Homo sapiens, UniProt P08684); experiment: Inhibition of human cytochrome P450 3A4 as total cyclosporin oxidation (1 uM); assay type: ADME
Procedure, shortened: as §1, with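 “μM).” for “μM). IC50 is the mean of duplicate determinations, agreeing within 10%.”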

D(3) dopamine receptor = D(3) dopamine receptor (Homo sapiens, UniProt P35462); experiment: Compound was tested for its binding affinity against Dopamine receptor D3 in human cloned receptors in CHO cells using [125 I]iodosulpride; assay type: cell-based; procedure, shortened: as §2
Chain of D(3) dopamine receptor (P35462 whole entry): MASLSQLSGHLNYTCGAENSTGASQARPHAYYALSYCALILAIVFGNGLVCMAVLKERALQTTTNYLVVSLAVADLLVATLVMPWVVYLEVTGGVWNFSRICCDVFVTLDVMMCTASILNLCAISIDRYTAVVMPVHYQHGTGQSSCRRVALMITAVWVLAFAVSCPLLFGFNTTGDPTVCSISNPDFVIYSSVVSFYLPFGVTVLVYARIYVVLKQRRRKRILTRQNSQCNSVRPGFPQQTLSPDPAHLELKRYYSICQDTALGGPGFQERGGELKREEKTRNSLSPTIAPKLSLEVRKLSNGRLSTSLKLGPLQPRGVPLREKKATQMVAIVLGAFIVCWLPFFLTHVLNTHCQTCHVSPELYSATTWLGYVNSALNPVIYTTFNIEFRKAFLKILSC

[10] = target: T4, Alpha-1B adrenergic receptor (Homo sapiens, UniProt P35368); experiment: Compound was tested for its binding affinity against adrenergic Alpha-1B adrenergic receptor
T4 sequence (P35368 whole entry): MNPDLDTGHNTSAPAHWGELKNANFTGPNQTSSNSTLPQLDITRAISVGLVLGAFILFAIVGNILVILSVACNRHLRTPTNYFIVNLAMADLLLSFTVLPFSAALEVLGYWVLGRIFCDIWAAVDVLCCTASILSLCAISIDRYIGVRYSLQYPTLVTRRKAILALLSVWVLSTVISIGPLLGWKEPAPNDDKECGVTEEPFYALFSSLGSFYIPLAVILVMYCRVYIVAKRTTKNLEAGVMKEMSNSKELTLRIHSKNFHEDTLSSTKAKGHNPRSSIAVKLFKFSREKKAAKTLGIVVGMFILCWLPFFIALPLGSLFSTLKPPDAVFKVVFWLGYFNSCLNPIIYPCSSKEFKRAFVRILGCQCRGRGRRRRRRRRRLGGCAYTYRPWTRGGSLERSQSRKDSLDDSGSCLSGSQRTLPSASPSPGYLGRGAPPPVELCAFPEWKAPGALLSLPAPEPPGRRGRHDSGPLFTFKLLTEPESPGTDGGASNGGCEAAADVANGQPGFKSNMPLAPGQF

[11] = target: T5, 5-hydroxytryptamine receptor 1F (Homo sapiens, UniProt P30939); experiment: Compound was tested for its binding affinity against 5-hydroxytryptamine 1F receptor in human cloned receptors in CHO cells using [3H]5-HT; assay type: cell-based; procedure, shortened: as §2
T5 sequence (P30939 whole entry): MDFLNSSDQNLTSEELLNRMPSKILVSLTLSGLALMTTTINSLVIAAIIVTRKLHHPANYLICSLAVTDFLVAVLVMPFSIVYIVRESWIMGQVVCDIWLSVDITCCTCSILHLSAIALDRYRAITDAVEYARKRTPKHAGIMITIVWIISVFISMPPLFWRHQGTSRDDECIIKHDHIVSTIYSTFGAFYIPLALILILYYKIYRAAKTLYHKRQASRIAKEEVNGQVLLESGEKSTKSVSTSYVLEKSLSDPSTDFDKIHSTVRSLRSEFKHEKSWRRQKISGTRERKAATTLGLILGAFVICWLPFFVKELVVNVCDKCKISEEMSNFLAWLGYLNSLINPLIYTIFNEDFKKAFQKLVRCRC

[12] = target: 5-hydroxytryptamine receptor 1D (Homo sapiens, UniProt P28221); experiment: Compound was tested for its binding affinity against human cloned 5-hydroxytryptamine 1D receptor in CHO cells using [3H]5-HT; assay type: cell-based; procedure, shortened: as §2
Chain of 5-hydroxytryptamine receptor 1D (P28221 whole entry): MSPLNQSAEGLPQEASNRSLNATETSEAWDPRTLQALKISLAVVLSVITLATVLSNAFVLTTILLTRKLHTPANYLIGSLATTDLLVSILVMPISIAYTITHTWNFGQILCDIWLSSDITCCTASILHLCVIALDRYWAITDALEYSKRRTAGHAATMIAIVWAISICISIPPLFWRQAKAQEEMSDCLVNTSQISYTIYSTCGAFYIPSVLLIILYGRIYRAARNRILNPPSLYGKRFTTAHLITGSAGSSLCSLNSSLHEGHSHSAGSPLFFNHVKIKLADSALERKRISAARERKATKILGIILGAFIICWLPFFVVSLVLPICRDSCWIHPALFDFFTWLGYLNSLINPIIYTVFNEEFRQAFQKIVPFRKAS

Homo sapiens = species: Homo sapiens; experiment: Selectivity for 5-HT6 receptors with respect to the 5-HT1A, 5-HT1B, 5-HT1D, 5-HT1E, 5-HT1F, 5-HT2A, 5-HT2B, 5-HT2C, 5-HT4, 5-HT7, Alpha-1B, D2, D3 receptors.
[13] = target: T4, Alpha-1B adrenergic receptor; experiment: Compound was tested for its binding affinity against Alpha-1B adrenergic receptor

COc1ccc(NS(=O)(=O)c2ccc(Br)cc2)cc1N1CCN(C)CC1
IC50 (Cytochrome P450 1A2): 10000 nM
Ki (D(2) dopamine receptor): 3980 nM
Ki [1]: 631 nM
IC50 (Cytochrome P450 2C9): > 100000 nM
IC50 (Cytochrome P450 2D6): 11000 nM
Ki [2]: 2510 nM
Ki [3]: 398 nM
IC50 (Cytochrome P450 2C19): 46000 nM
Ki [4]: 2510 nM
Ki [5]: 1260 nM
Ki [6]: 1000 nM
Ki [7]: 5.01 nM
Ki [8]: 1580 nM
Ki [9]: 251 nM
IC50 (Cytochrome P450 3A4): 6000 nM
Ki (D(3) dopamine receptor): 794 nM
Ki [10]: 2510 nM
Ki [11]: 316 nM
Ki [12]: 251 nM

COc1ccc(NS(=O)(=O)c2sc3ccc(Cl)cc3c2C)cc1N1CCNCC1
IC50 (Cytochrome P450 1A2): 66000 nM
Ki (D(2) dopamine receptor): 2510 nM
Ki [1]: > 3980 nM
IC50 (Cytochrome P450 2C9): > 100000 nM
IC50 (Cytochrome P450 2D6): 32000 nM
Ki [3]: 794 nM
IC50 (Cytochrome P450 2C19): 26000 nM
Ki [5]: > 2510 nM
Ki [6]: 2000 nM
Ki [8]: > 10000 nM
Ki [10]: 2000 nM
Ki [11]: > 1000 nM
Ki [12]: 251 nM

COc1ccc(NS(=O)(=O)c2cc(Cl)cc(Cl)c2)cc1N1CCN(C)CC1
Selectivity (Homo sapiens): > 100
Ki [7]: 2 nM

CNc1cc(NS(=O)(=O)c2ccc(N)cc2)nc(NC)n1
Ki [7]: 50.1 nM

COc1ccc(NS(=O)(=O)c2cc(I)ccc2C)cc1N1CCN(C)CC1
Selectivity (Homo sapiens): > 125
Ki [7]: 1 nM

COc1ccc(NS(=O)(=O)c2cccc(C#N)c2)cc1N1CCN(C)CC1
Ki [7]: 63.1 nM

COc1ccc(NS(=O)(=O)c2ccccc2)cc1N1CCN(C)CC1
Selectivity (Homo sapiens): 80
Ki [7]: 10 nM

COc1ccc(NS(=O)(=O)c2cccc(I)c2)cc1N1CCN(C)CC1
Selectivity (Homo sapiens): > 200
Ki [7]: 0.794 nM

COc1ccc(NS(=O)(=O)c2sc3ccc(Cl)cc3c2C)cc1N1CCN(C)CC1
Ki (D(2) dopamine receptor): 794 nM
Ki [13]: 2000 nM
Ki [1]: 1000 nM
Ki [2]: 3160 nM
Ki [3]: 794 nM
Ki [4]: 3160 nM
Ki [5]: 1000 nM
Ki [6]: 501 nM
Ki [8]: 2510 nM
Ki [9]: 501 nM
Ki (D(3) dopamine receptor): 200 nM
Ki [11]: 251 nM
Ki [12]: 200 nM

COc1ccc(NS(=O)(=O)c2c(F)c(Br)cc(F)c2Br)cc1N1CCN(C)CC1
Selectivity (Homo sapiens): > 300
Ki [7]: 3.16 nM

COc1ccc(NS(=O)(=O)c2cn(C)cn2)cc1N1CCN(C)CC1
Ki [7]: 794 nM

CNc1cc(NS(=O)(=O)c2ccc(N)cc2)cc(NC)n1
Ki [7]: 12.6 nM

COc1ccc(NS(=O)(=O)c2ccc([N+](=O)[O-])cc2)cc1N1CCN(C)CC1
Ki [7]: 79.4 nM

COc1ccc(NS(=O)(=O)c2c(C)sc3ccc(Cl)cc23)cc1N1CCN(C)CC1
Selectivity (Homo sapiens): > 300
Ki [7]: 1.26 nM

COc1ccc(NS(=O)(=O)c2ccc3c(Cl)cccc3c2)cc1N1CCN(C)CC1
Selectivity (Homo sapiens): > 250
Ki [7]: 0.794 nM
